Measurements from ChEMBL document CHEMBL4270642, “Boronic ester-linked macrocyclic lipopeptides as serine protease inhibitors targeting Escherichia coli type I signal peptidase” (Eur J Med Chem, 2018).
pIC50: −log10 of the molar value. ≈ marks a conversion by molar mass, not a printed value.

Key:
[1] = Hemolytic activity in human RBC at 100 uM after 45 mins by spectrophotometric method relative to control; type: ADME, cell-based, Erythrocyte; settings: red blood cells (erythrocytes), read-out: Activity
In short: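 Heparinized human blood; red cells washed three times in Tyrode buffer pH 7.4. Compound at 100 µM final with 1% DMSO and 50% RBC, shaken (250 rpm) 45 min at 37 °C. Cells pelleted (1000 × g, 10 min); supernatant haemoglobin at 540 nm. Percent lysis relative to buffer-only and 2% Triton X-100 controls.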

[2] = molecular target: Signal peptidase I (Escherichia coli K-12, UniProt P00803); experiment: Inhibition of Escherichia coli type 1 signal peptidase lepB preincubated for 10 mins followed by Dabcyl-VGGTATAYGAFSRPGLE-(EDANS)-OH substrate addition measured after 2 hrs by FRET based assay
Signal peptidase I, sequence (P00803 whole entry): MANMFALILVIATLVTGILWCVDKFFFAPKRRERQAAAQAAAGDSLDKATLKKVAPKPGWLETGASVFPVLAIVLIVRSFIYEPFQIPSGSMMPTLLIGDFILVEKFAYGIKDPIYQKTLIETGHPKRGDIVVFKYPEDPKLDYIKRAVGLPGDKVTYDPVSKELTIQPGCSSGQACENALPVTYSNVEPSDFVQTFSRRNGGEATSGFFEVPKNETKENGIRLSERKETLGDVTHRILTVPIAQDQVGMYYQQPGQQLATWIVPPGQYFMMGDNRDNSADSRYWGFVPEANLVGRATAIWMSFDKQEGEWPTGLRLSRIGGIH
In short: (§1)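 EcLepB (about 50 nM estimated) preincubated 10 min with compound. Reaction started with Dabcyl/EDANS FRET peptide at 8 µM final (Km 20 µM). Fluorescence followed continuously at 535 nm, 22 °C, for 2 h. Cleavage rates plotted against inhibitor concentration; IC50 from non-linear regression of sigmoidal dose-response curves.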

[3] = test system: Escherichia coli; experiment: Antibacterial activity against Escherichia coli ATCC 25922 after 16 to 20 hrs by broth microdilution method; type: functional
In short: (§2)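 Broth microdilution in cation-adjusted Mueller-Hinton II per EUCAST/CLSI; two-fold compound series 64 down to 0.25 µg/mL final. Inoculum from fresh colonies (non-selective agar, 18-24 h, 35 ± 2 °C), adjusted to 0.5 McFarland, diluted to about 5 × 10^5 CFU/mL final. Static incubation 16-20 h at 35 ± 2 °C; MIC read visually as complete growth inhibition against medium-only wells.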

[4] = test system: Escherichia coli; experiment: Antibacterial activity against tolC deficient Escherichia coli CH3130 after 16 to 20 hrs by broth microdilution method; type: functional; in short: as §2
[5] = test system: Escherichia coli; experiment: Antibacterial activity against Escherichia coli D22 CGSG 5163 harboring Ips mutant after 16 to 20 hrs by broth microdilution method; type: functional
In short: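 Broth microdilution in cation-adjusted Mueller-Hinton II broth, following EUCAST and CLSI guidelines. Two-fold series at final concentrations 64 down to 0.25 µg/mL, with medium-only and growth controls. Inoculum from fresh colonies (18-24 h, 35 °C ± 2 °C) adjusted to 0.5 McFarland, final ≈5 × 10^5 CFU/mL. Plates incubated unshaken 16-20 h at 35 °C ± 2 °C. MIC read visually as complete inhibition of growth.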

[6] = test system: Pseudomonas aeruginosa; experiment: Antibacterial activity against Pseudomonas aeruginosa PAO1 after 16 to 20 hrs by broth microdilution method; type: functional; in short: as §2
[7] = test system: Pseudomonas aeruginosa; experiment: Antibacterial activity against efflux defective Pseudomonas aeruginosa PAO750 after 16 to 20 hrs by broth microdilution method; type: functional; in short: as §2
[8] = test system: Klebsiella pneumoniae; experiment: Antibacterial activity against Klebsiella pneumoniae ATCC 13883 after 16 to 20 hrs by broth microdilution method; type: functional; in short: as §2
[9] = test system: HepG2; experiment: Cytotoxicity against human HepG2 cells after 72 hrs by FMSA; type: cell-based; settings: HepG2, 72 h
In short: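 HepG2 (ATCC) grown in EMEM with 10% FBS, pen/strep, 2 mM L-glutamine, used up to 20 passages. Seeded at 1000 cells/well, cultured overnight, then dosed acoustically from DMSO stocks. Eight two-fold dilutions in duplicate from top 64 or 32 µM; 72 h at 37 °C, 5% CO2. Fluorescein diacetate hydrolysis read at ex 485/em 530 nm; IC50 by non-linear regression.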

[10] = test system: Acinetobacter baumannii; experiment: Antibacterial activity against Acinetobacter baumannii ATCC 19606 after 16 to 20 hrs by broth microdilution method; type: functional; settings: ATCC 19606 = CIP 70.34 = JCM 6841; in short: as §2
[11] = test system: Staphylococcus aureus; experiment: Antibacterial activity against Staphylococcus aureus ATCC 29213 after 16 to 20 hrs by broth microdilution method; type: functional; in short: as §2
[12] = molecular target: Signal peptidase I (Escherichia coli K-12) (UniProt P00803); experiment: Inhibition of Escherichia coli type 1 signal peptidase lepB assessed as residual activity at 10 uM preincubated for 10 mins followed by Dabcyl-VGGTATAYGAFSRPGLE-(EDANS)-OH substrate addition measured after 2 hrs by FRET based assay (reference value: 100%); in short: as §1
Signal peptidase I (Escherichia coli K-12), sequence (P00803 whole entry): as above

[13] = molecular target: Signal peptidase I (Escherichia coli K-12) (UniProt P00803); experiment: Inhibition of Escherichia coli type 1 signal peptidase lepB assessed as residual activity at 5 uM preincubated for 10 mins followed by Dabcyl-VGGTATAYGAFSRPGLE-(EDANS)-OH substrate addition measured after 2 hrs by FRET based assay (reference value: 100%); in short: as §1
[14] = molecular target: Signal peptidase I (Escherichia coli K-12) (UniProt P00803); experiment: Inhibition of Escherichia coli type 1 signal peptidase lepB assessed as residual activity at 2.5 uM preincubated for 10 mins followed by Dabcyl-VGGTATAYGAFSRPGLE-(EDANS)-OH substrate addition measured after 2 hrs by FRET based assay (reference value: 100%); in short: as §1
[15] = molecular target: Signal peptidase I (Escherichia coli K-12) (UniProt P00803); experiment: Inhibition of Escherichia coli type 1 signal peptidase lepB assessed as residual activity at 1.25 uM preincubated for 10 mins followed by Dabcyl-VGGTATAYGAFSRPGLE-(EDANS)-OH substrate addition measured after 2 hrs by FRET based assay (reference value: 100%); in short: as §1
[16] = molecular target: Signal peptidase I (Escherichia coli K-12) (UniProt P00803); experiment: Inhibition of Escherichia coli type 1 signal peptidase lepB assessed as residual activity at 0.625 uM preincubated for 10 mins followed by Dabcyl-VGGTATAYGAFSRPGLE-(EDANS)-OH substrate addition measured after 2 hrs by FRET based assay (reference value: 100%); in short: as §1
[17] = molecular target: Signal peptidase I (Escherichia coli K-12) (UniProt P00803); experiment: Inhibition of Escherichia coli type 1 signal peptidase lepB assessed as residual activity at 0.3125 uM preincubated for 10 mins followed by Dabcyl-VGGTATAYGAFSRPGLE-(EDANS)-OH substrate addition measured after 2 hrs by FRET based assay (reference value: 100%); in short: as §1
[18] = molecular target: Signal peptidase I (Escherichia coli K-12) (UniProt P00803); experiment: Inhibition of Escherichia coli type 1 signal peptidase lepB assessed as residual activity at 0.1563 uM preincubated for 10 mins followed by Dabcyl-VGGTATAYGAFSRPGLE-(EDANS)-OH substrate addition measured after 2 hrs by FRET based assay (reference value: 100%); in short: as §1
[19] = molecular target: Signal peptidase I (Escherichia coli K-12) (UniProt P00803); experiment: Inhibition of Escherichia coli type 1 signal peptidase lepB assessed as residual activity at 0.0781 uM preincubated for 10 mins followed by Dabcyl-VGGTATAYGAFSRPGLE-(EDANS)-OH substrate addition measured after 2 hrs by FRET based assay (reference value: 100%); in short: as §1
[20] = molecular target: Signal peptidase I (Escherichia coli K-12) (UniProt P00803); experiment: Inhibition of Escherichia coli type 1 signal peptidase lepB assessed as residual activity at 0.0391 uM preincubated for 10 mins followed by Dabcyl-VGGTATAYGAFSRPGLE-(EDANS)-OH substrate addition measured after 2 hrs by FRET based assay (reference value: 100%); in short: as §1
[21] = molecular target: Signal peptidase I (Escherichia coli K-12) (UniProt P00803); experiment: Inhibition of Escherichia coli type 1 signal peptidase lepB assessed as residual activity at 0.0195 uM preincubated for 10 mins followed by Dabcyl-VGGTATAYGAFSRPGLE-(EDANS)-OH substrate addition measured after 2 hrs by FRET based assay (reference value: 100%); in short: as §1
[22] = molecular target: Signal peptidase I (Escherichia coli K-12) (UniProt P00803); experiment: Inhibition of Escherichia coli type 1 signal peptidase lepB assessed as residual activity at 0.0098 uM preincubated for 10 mins followed by Dabcyl-VGGTATAYGAFSRPGLE-(EDANS)-OH substrate addition measured after 2 hrs by FRET based assay (reference value: 100%); in short: as §1
[23] = molecular target: Signal peptidase I (Escherichia coli K-12) (UniProt P00803); experiment: Inhibition of Escherichia coli type 1 signal peptidase lepB assessed as residual activity at 0.0049 uM preincubated for 10 mins followed by Dabcyl-VGGTATAYGAFSRPGLE-(EDANS)-OH substrate addition measured after 2 hrs by FRET based assay (reference value: 100%); in short: as §1
[24] = molecular target: Signal peptidase I (Escherichia coli K-12) (UniProt P00803); experiment: Inhibition of Escherichia coli type 1 signal peptidase lepB assessed as residual activity at 0.0024 uM preincubated for 10 mins followed by Dabcyl-VGGTATAYGAFSRPGLE-(EDANS)-OH substrate addition measured after 2 hrs by FRET based assay (reference value: 100%); in short: as §1
[25] = molecular target: Signal peptidase I (Escherichia coli K-12) (UniProt P00803); experiment: Inhibition of Escherichia coli type 1 signal peptidase lepB assessed as residual activity at 0.0012 uM preincubated for 10 mins followed by Dabcyl-VGGTATAYGAFSRPGLE-(EDANS)-OH substrate addition measured after 2 hrs by FRET based assay (reference value: 100%); in short: as §1

Compound	hemolysis at 0.75 h, 100 µM [1] [%]	pIC50 [2]	MIC [3] [µg/mL]	MIC [4] [µg/mL]	MIC [5] [µg/mL]	MIC [6] [µg/mL]	MIC [7] [µg/mL]	MIC [8] [µg/mL]	pIC50 [9]	MIC [10] [µg/mL]	MIC [11] [µg/mL]	Activity [12] [%]	Activity [13] [%]	Activity [14] [%]	Activity [15] [%]	Activity [16] [%]	Activity [17] [%]	Activity [18] [%]	Activity [19] [%]	Activity [20] [%]	other results
CCCCCCc1ccc(-c2nc3cc(C(=O)N[C@@H](CCCN)C(=O)N[C@H](C(=O)N[C@@H](C)C(=O)N[C@H]4Cc5cn(nn5)CCO[C@@H]5C[C@@H]6OB(O[C@@H]6C5)[C@H](C)NC4=O)[C@@H](C)O)ccc3[nH]2)cc1	0.5	7.54	> 64	16 (≈ 17.3 µM)	64 (≈ 69.1 µM)	> 64	64 (≈ 69.1 µM)	64 (≈ 69.1 µM)	4.61	64 (≈ 69.1 µM)	4 (≈ 4.32 µM)	6.3	-0.1	2.8	5.4	8.6	6.8	7.2	16.5	40.6	Activity [21]: 63.2%; Activity [22]: 86.3%; Activity [23]: 88.3%; Activity [24]: 92.8%; Activity [25]: 100%
CCCCCCC#Cc1cncc(C(=O)N[C@@H](CCCN)C(=O)N[C@H](C(=O)N[C@@H](C)C(=O)N[C@H]2Cc3cn(nn3)CCO[C@@H]3C[C@@H]4OB(O[C@@H]4C3)[C@H](C)NC2=O)[C@@H](C)O)c1	0.01	7.39	> 64	64 (≈ 76.7 µM)	> 64	> 64	> 64	> 64	< 4.19	> 64	32 (≈ 38.3 µM)	-1.2	2.3	8.2	7.9	13	13.4	10.6	26.8	53.7	Activity [21]: 75.2%; Activity [22]: 82.7%; Activity [23]: 91%; Activity [24]: 93.6%; Activity [25]: 106%
C[C@@H]1NC(=O)[C@@H](NC(=O)[C@H](C)NC(=O)[C@@H](NC(=O)[C@H](CCCN)NC(=O)c2ccc(=O)n(-c3ccccc3)c2)[C@@H](C)O)Cc2cn(nn2)CCO[C@@H]2C[C@@H]3OB1O[C@@H]3C2	0.04	5.78	> 64	> 64	> 64	> 64	> 64	> 64	< 4.19	> 64	> 64	10.4	26.8	42.8	62.1	66.9	69.5	105	100	91.6	Activity [21]: 104%; Activity [22]: 101%; Activity [23]: 97.5%; Activity [24]: 82.4%; Activity [25]: 84.6%
